From ChEMBL document CHEMBL1135457 (J Med Chem, 2002)
One block for each compound: values may come before it.

Key:
Androgen receptor = biological target: T1, Androgen receptor (Homo sapiens, UniProt P10275); test: Displacement of [3H]DHT from human Androgen receptor
T1 sequence (P10275 whole entry): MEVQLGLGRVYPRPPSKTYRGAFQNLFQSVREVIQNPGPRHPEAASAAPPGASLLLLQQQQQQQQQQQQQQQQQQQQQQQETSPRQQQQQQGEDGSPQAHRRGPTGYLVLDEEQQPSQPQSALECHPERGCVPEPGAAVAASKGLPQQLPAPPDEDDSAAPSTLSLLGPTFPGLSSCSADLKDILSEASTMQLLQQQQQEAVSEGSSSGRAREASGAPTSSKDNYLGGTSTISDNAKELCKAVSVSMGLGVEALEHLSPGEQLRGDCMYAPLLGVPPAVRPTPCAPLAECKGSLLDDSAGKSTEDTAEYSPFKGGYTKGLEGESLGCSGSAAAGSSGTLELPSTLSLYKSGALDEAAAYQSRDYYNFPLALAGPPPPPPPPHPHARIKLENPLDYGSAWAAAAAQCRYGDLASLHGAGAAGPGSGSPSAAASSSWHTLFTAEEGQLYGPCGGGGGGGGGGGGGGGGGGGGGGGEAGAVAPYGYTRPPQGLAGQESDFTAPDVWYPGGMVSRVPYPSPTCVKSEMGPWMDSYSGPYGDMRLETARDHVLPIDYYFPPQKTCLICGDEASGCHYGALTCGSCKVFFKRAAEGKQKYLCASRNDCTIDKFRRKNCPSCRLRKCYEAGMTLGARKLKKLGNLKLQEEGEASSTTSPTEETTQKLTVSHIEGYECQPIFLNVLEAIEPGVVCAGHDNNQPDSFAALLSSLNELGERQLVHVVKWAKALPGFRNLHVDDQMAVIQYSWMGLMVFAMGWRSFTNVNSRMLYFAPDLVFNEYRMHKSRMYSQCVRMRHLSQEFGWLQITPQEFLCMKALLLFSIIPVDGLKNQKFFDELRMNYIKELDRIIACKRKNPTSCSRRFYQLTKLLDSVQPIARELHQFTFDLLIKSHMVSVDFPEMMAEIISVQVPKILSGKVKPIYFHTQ
Summary of the method: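 Whole-cell extract of Sf9 cells infected with baculovirus expressing human AR (MOI 2, harvested 48 h), sonicated in pH 7.2 HEPES/molybdate/glycerol buffer. Extract bound to hydroxylapatite with 1 nM [3H]DHT and compound (0.01 nM–30 μM) in triplicate, 1 h, 4 °C. Nonspecific binding from 10 μM unlabeled DHT. Filtration, scintillation counting, sigmoidal IC50, Cheng–Prusoff Ki (Kd 0.4 nM).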

[1] = biological target: T2, Mineralocorticoid receptor (Homo sapiens) (UniProt P08235)
T2 sequence (whole entry): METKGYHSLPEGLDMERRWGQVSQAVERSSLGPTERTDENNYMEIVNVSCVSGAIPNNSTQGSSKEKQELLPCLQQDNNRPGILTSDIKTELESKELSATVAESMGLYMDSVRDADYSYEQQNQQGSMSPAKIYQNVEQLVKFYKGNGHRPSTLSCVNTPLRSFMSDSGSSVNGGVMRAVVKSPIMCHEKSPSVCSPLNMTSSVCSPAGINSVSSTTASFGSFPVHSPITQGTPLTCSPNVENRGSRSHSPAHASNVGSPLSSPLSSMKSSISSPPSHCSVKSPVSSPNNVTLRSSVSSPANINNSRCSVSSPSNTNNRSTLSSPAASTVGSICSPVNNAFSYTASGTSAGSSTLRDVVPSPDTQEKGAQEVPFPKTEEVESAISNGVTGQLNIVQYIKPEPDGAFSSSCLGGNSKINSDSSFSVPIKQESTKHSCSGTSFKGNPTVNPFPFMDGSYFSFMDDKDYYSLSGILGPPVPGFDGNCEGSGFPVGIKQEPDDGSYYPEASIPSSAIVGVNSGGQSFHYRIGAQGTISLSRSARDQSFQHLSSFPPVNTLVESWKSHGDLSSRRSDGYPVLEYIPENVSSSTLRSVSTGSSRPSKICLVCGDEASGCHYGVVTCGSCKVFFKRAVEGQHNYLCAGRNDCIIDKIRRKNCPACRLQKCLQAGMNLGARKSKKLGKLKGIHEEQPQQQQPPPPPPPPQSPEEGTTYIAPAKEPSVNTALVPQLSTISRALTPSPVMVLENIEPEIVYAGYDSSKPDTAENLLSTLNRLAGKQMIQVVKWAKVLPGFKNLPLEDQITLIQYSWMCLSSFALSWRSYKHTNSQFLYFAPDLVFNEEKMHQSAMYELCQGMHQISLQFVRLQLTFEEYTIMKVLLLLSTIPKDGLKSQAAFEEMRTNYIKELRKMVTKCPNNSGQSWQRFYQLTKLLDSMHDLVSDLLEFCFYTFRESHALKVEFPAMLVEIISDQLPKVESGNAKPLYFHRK

Estrogen receptor = biological target: T3, Estrogen receptor (Homo sapiens, UniProt P03372); test: Displacement of radioligand from human Estrogen receptor alpha
T3 sequence (P03372 whole entry): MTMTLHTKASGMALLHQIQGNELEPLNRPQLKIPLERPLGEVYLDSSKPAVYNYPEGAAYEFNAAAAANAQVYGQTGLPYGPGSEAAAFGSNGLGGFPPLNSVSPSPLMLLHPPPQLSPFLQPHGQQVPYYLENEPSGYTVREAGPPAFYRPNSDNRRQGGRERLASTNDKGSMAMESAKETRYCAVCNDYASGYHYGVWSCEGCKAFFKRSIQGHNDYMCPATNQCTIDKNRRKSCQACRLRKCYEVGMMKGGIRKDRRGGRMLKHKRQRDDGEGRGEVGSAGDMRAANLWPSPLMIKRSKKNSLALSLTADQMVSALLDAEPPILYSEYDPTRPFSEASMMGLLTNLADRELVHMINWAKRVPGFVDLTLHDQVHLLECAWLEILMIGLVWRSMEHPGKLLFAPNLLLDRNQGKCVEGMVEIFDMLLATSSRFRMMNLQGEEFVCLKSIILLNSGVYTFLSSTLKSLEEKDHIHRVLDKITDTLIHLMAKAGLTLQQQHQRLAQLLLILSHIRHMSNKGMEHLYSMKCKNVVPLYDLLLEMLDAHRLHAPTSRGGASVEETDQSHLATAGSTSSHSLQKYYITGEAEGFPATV

- Ki (Androgen receptor): 650 nM
SMILES: CC#C[C@@]1(O)CC[C@@]2(Cc3ccccc3)c3ccc(O)cc3CC[C@@H]2C1

- Kif [1]: > 1000 nM
SMILES: O=C1CC[C@@]2(Cc3ccccc3)c3ccc(O)cc3CC[C@@H]2C1

SMILES: CC#C[C@]1(O)CCC2C3CCC4=CC(=O)CC[C@]4(Cc4ccc(C)cc4)C3=CC[C@@]21C (stereo partly drawn)
- Ki (Estrogen receptor): > 10000 nM
